According to PubChem BioAssay AID623966 (The Scripps Research Institute Molecular Screening Center, 2012):
Values joined by “and” are separate entries in the source; they are usually repeats but may differ in a detail not shown here. Equal entries are not always repeated. Active and inactive are the calls of the source.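 How the source made its calls: active means compounds that push a bacterial single-strand DNA binding protein off labeled DNA, with IC50 up to 50 micromolar; inactive means the rest.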

Molecular target: Single-stranded DNA-binding protein (Escherichia coli (strain K12)) (UniProt P0AGE0)
Assay: E. coli SSB-ssDNA binding disruption – biochemical, fluorescence polarization, selectivity assay for HCV NS3 helicase inhibitor project, late-stage follow-up (AID 623966)
Conditions: E. coli SSB / Cy5-dT15 DNA
In short: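 Test system: E. coli SSB (ssDNA-binding protein), Cy5-labelled dT15 DNA. Also added: 5 nM 5'-Cy5-labelled dT15 DNA probe, final. Technique: fluorescence polarization of Cy5 label. Read-out basis: percent displacement and IC50 from dose-response fits. Benchmarks: No-SSB wells and 200 nM dT20 competitor wells as normalization references.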

Sequence of Single-stranded DNA-binding protein (Escherichia coli (strain K12)) (P0AGE0 whole entry, looked up): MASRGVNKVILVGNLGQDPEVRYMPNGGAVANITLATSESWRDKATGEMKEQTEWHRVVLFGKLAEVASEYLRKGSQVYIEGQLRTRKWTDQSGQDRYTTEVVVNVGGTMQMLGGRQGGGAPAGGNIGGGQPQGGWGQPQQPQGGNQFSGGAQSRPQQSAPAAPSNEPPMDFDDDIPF

Row | SMILES | IC50
1 | Cc1ccc2nc(-c3ccc4nc(-c5ccc(NC(=O)c6cccc(C(F)(F)F)c6)cc5)sc4c3)sc2c1S(=O)(=O)O | > 100 µM (inactive)
2 | Cc1ccc2nc(-c3ccc4nc(-c5ccc(NC(=O)c6cc(C(F)(F)F)cc(C(F)(F)F)c6)cc5)sc4c3)sc2c1S(=O)(=O)O | 36 µM
3 | Cc1ccc2nc(-c3ccc4nc(-c5ccc(NC(=O)Nc6ccc(Cl)cc6)cc5)sc4c3)sc2c1S(=O)(=O)O | 5 µM
4 | Cc1ccc2nc(-c3ccc4nc(-c5ccc(NC(=O)c6ccc(CNC(=O)OCC7c8ccccc8-c8ccccc87)cc6)cc5)sc4c3)sc2c1S(=O)(=O)O | inactive
5 | COC(=O)c1ccc(C(=O)Nc2ccc(-c3nc4ccc(-c5nc6ccc(C)c(S(=O)(=O)O)c6s5)cc4s3)cc2)cc1 | 2 µM
6 | Cc1ccc2nc(-c3ccc4nc(-c5ccc(NC(=O)Nc6ccccc6)cc5)sc4c3)sc2c1S(=O)(=O)O | 6 µM
7 | Cc1ccc2nc(-c3ccc4nc(-c5ccc(NC(=O)c6ccc(C(F)(F)F)cc6)cc5)sc4c3)sc2c1S(=O)(=O)O | 4 µM
8 | Cc1ccc2nc(-c3ccc4nc(-c5ccc(NC(=O)Nc6ccc(F)cc6)cc5)sc4c3)sc2c1S(=O)(=O)O | 11 µM
9 | Cc1ccc2nc(-c3ccc4nc(-c5ccc(NC(=O)c6ccc7ccccc7c6)cc5)sc4c3)sc2c1S(=O)(=O)O | 22 µM and 28 µM
10 | Cc1ccc2nc(-c3ccc4nc(-c5ccc(NC(=O)c6cccc(C(F)(F)F)c6F)cc5)sc4c3)sc2c1S(=O)(=O)O | inactive
11 | Cc1ccc2nc(-c3ccc(NC(=O)c4ccc(NC(=O)Nc5ccccc5)cc4)cc3)sc2c1S(=O)(=O)O | 20 µM
12 | CC(=O)Nc1ccc(-c2nc3ccc(-c4nc5ccc(C)c(S(=O)(=O)O)c5s4)cc3s2)cc1 | 17 µM
13 | Cc1ccc2nc(-c3ccc4nc(-c5ccc(NC(=O)c6ccncc6)cc5)sc4c3)sc2c1S(=O)(=O)O | inactive
14 | Cc1ccc2nc(-c3ccc4nc(-c5ccc(NC(=O)c6ccc(Cl)cc6)cc5)sc4c3)sc2c1S(=O)(=O)O | 46 µM
15 | Cc1ccc2nc(-c3ccc4nc(-c5ccc(NC(=O)c6ccc7nc(-c8ccc(N)cc8)sc7c6)cc5)sc4c3)sc2c1S(=O)(=O)O | 3 µM
16 | Cc1ccc2nc(-c3ccc4nc(-c5ccc(NC(=O)c6ccc(N)cc6)cc5)sc4c3)sc2c1S(=O)(=O)O | 3 µM

Row | SMILES | IC50
17 | Cc1ccc2nc(-c3ccc4nc(-c5ccc(NC(=O)c6ccc(NC(=O)OCC7c8ccccc8-c8ccccc87)cc6)cc5)sc4c3)sc2c1S(=O)(=O)O | > 100 µM (inactive)
18 | Cc1ccc2nc(-c3ccc4nc(-c5ccc(NC(=O)c6ccc(Cl)c(Cl)c6)cc5)sc4c3)sc2c1S(=O)(=O)O | > 100 µM (inactive)
19 | Cc1ccc2nc(-c3ccc4nc(-c5ccc(NC(=O)c6ccc(C(F)(F)F)c(F)c6)cc5)sc4c3)sc2c1S(=O)(=O)O | 10 µM
20 | Cc1ccc2nc(-c3ccc4nc(-c5ccc(NC(=O)c6ccccc6)cc5)sc4c3)sc2c1S(=O)(=O)O | 4 µM
21 | Cc1ccc2nc(-c3ccc(NC(=O)c4ccc(NC(=O)c5ccc(N)cc5)cc4)cc3)sc2c1S(=O)(=O)O | 17 µM
22 | Cc1ccc2nc(-c3ccc4nc(-c5ccc(NC(=O)c6cccnc6)cc5)sc4c3)sc2c1S(=O)(=O)O | > 100 µM (inactive)
23 | Cc1ccc2nc(-c3ccc(NC(=O)c4ccc(NC(=O)c5ccc(NC(=O)OCC6c7ccccc7-c7ccccc76)cc5)cc4)cc3)sc2c1S(=O)(=O)O | 7 µM
24 | Cc1ccc2nc(-c3ccc(NC(=O)c4ccc(NC(=O)c5ccc(C(F)(F)F)cc5)cc4)cc3)sc2c1S(=O)(=O)O | 23 µM
25 | Cc1ccc2nc(-c3ccc4nc(-c5ccc(N(C)C(=O)c6ccc7ccccc7c6)cc5)sc4c3)sc2c1S(=O)(=O)O | 9 µM
26 | Cc1ccc2nc(-c3ccc4nc(-c5ccc(NC(=O)c6cccc(Cl)c6)cc5)sc4c3)sc2c1S(=O)(=O)O | > 100 µM (inactive)
27 | Cc1ccc2nc(-c3ccc(NC(=O)c4ccc(NS(=O)(=O)c5ccccc5)cc4)cc3)sc2c1S(=O)(=O)O | > 100 µM (inactive)
28 | Cc1ccc(NC(=O)Nc2ccc(-c3nc4ccc(-c5nc6ccc(C)c(S(=O)(=O)O)c6s5)cc4s3)cc2)cc1 | 10 µM
29 | Cc1ccc2nc(-c3ccc4nc(-c5ccc(NC(=O)c6ccc(N(C)C)cc6)cc5)sc4c3)sc2c1S(=O)(=O)O | 4 µM
30 | Cc1ccc2nc(-c3ccc4nc(-c5ccc(NC(=O)c6ccc(Br)cc6)cc5)sc4c3)sc2c1S(=O)(=O)O | 27 µM
31 | Cc1ccc2nc(-c3ccc(NC(=O)c4ccc(NC(=O)OCC5c6ccccc6-c6ccccc65)cc4)cc3)sc2c1S(=O)(=O)O | 27 µM
32 | Cc1ccc2nc(-c3ccc(NC(=O)c4ccc(NC(=S)Nc5ccccc5)cc4)cc3)sc2c1S(=O)(=O)O | 23 µM

Further lines, results first:

Row | IC50 | SMILES
33 | inactive | Cc1ccc2nc(-c3ccc(NC(=O)c4ccc(NC(=O)c5ccccc5)cc4)cc3)sc2c1S(=O)(=O)O
34 | 14 µM | Cc1ccc2nc(-c3ccc4nc(-c5ccc(NC(=O)c6cc(F)ccc6C(F)(F)F)cc5)sc4c3)sc2c1S(=O)(=O)O
35 | 7 µM | Cc1ccc2nc(-c3ccc4nc(-c5ccc(NC(=S)Nc6ccccc6)cc5)sc4c3)sc2c1S(=O)(=O)O
36 | > 100 µM (inactive) | Cc1ccc2nc(-c3ccc4nc(-c5ccc(NC(=O)c6cc(F)cc(C(F)(F)F)c6)cc5)sc4c3)sc2c1S(=O)(=O)O
37 | 5 µM | Cc1ccc(C(=O)Nc2ccc(-c3nc4ccc(-c5nc6ccc(C)c(S(=O)(=O)O)c6s5)cc4s3)cc2)cc1
38 | 13 µM | Cc1ccc2nc(-c3ccc4nc(-c5ccc(NC(=O)c6c(F)cccc6C(F)(F)F)cc5)sc4c3)sc2c1S(=O)(=O)O
39 | 9 µM | Cc1ccc2nc(-c3ccc4nc(-c5ccc(NC(=O)c6cccc7ccccc67)cc5)sc4c3)sc2c1S(=O)(=O)O
40 | 15 µM | Cc1ccc2nc(-c3ccc4nc(-c5ccc(NC(=O)Nc6ccc(C(F)(F)F)cc6)cc5)sc4c3)sc2c1S(=O)(=O)O
41 | 5 µM | Cc1ccc2nc(-c3ccc4nc(-c5ccc(NCc6ccccc6)cc5)sc4c3)sc2c1S(=O)(=O)O
42 | 13 µM | Cc1ccc2nc(-c3ccc4nc(-c5ccc(NC(=O)c6ccccc6C(F)(F)F)cc5)sc4c3)sc2c1S(=O)(=O)O
43 | 14 µM | Cc1ccc2nc(-c3ccc4nc(-c5ccc(NC(=O)c6ccc(F)cc6)cc5)sc4c3)sc2c1S(=O)(=O)O
44 | 10 µM | COc1ccc(S(=O)(=O)Nc2ccc(-c3nc4ccc(-c5nc6ccc(C)c(S(=O)(=O)O)c6s5)cc4s3)cc2)cc1
45 | 2 µM | COc1ccc(C(=O)Nc2ccc(-c3nc4ccc(-c5nc6ccc(C)c(S(=O)(=O)O)c6s5)cc4s3)cc2)cc1
46 | 5 µM | Cc1ccc2nc(-c3ccc4nc(-c5ccc(NC(=O)c6ccc7nc(-c8ccc(NC(=O)OCC9c%10ccccc%10-c%10ccccc%109)cc8)sc7c6)cc5)sc4c3)sc2c1S(=O)(=O)O
47 | 12 µM | Cc1ccc2nc(-c3ccc4nc(-c5ccc(NC(=O)c6cc(C(F)(F)F)ccc6F)cc5)sc4c3)sc2c1S(=O)(=O)O
48 | 32 µM | Cc1ccc2nc(-c3ccc4nc(-c5ccc(NC(=O)c6ccc(C(C)(C)C)cc6)cc5)sc4c3)sc2c1S(=O)(=O)O
49 | 4 µM | COc1ccc(NC(=O)Nc2ccc(-c3nc4ccc(-c5nc6ccc(C)c(S(=O)(=O)O)c6s5)cc4s3)cc2)cc1
